Experimental data from ChEMBL document CHEMBL3600357 (J Med Chem, 2015).
Active and inactive are the calls of the source. No cut-off for these calls is given here.

Columns and labels:
SJSA-1 = assay: Inhibition of cell proliferation of human SJSA1 cells
[1] = Intrinsic clearance in human liver microsomes; type: ADME; conditions: read-out: CLH
[2] = Protein binding in Sprague-Dawley rat plasma by equilibrium dialysis method; type: ADME, cell-free; conditions: read-out: PPB
Procedure, shortened: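 Rat plasma protein binding by rapid equilibrium dialysis (RED) in 100% plasma.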

[3] = biological target: E3 ubiquitin-protein ligase Mdm2 (Canis lupus familiaris, UniProt P56950); assay: Inhibition of dog MDM2 by TR-FRET assay
E3 ubiquitin-protein ligase Mdm2, sequence (P56950 whole entry): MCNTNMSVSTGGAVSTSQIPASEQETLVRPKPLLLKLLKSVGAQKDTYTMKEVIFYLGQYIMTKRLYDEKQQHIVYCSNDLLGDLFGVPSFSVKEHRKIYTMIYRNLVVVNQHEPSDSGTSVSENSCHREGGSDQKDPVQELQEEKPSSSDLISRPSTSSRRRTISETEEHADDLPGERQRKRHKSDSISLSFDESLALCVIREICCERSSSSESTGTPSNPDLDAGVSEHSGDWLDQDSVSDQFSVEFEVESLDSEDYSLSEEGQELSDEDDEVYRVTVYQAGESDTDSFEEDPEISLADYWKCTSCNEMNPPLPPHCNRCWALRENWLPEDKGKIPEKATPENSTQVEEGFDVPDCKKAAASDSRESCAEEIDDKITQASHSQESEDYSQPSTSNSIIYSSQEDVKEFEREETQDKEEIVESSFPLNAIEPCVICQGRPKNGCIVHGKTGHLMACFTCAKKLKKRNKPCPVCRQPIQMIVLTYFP

[4] = Terminal half life in OF1 mouse at 1 mg/kg, iv; type: ADME, organism-based; conditions: in vivo, read-out: beta t1/2 (converted)
Mus musculus = assay: AUC in OF1 mouse at 3 mg/kg, po; type: ADME, organism-based; conditions: in vivo
[5] = Protein binding in OF1 mouse plasma by equilibrium dialysis method; type: ADME, cell-free; conditions: read-out: PPB
[6] = Terminal half life in beagle dog at 0.1 mg/kg, iv; type: ADME, organism-based, Canis lupus familiaris; conditions: in vivo, read-out: beta t1/2 (converted)
[7] = Protein binding in beagle dog plasma by equilibrium dialysis method; type: ADME, cell-free, Canis lupus familiaris; conditions: read-out: PPB
[8] = Terminal half life in cynomolgus monkey at 0.1 mg/kg, iv; type: ADME, organism-based, Macaca fascicularis; conditions: in vivo, read-out: beta t1/2 (converted)
[9] = Tmax in cynomolgus monkey at 0.3 mg/kg, po; type: ADME, organism-based, Macaca fascicularis; conditions: in vivo
[10] = Protein binding in cynomolgus monkey plasma by equilibrium dialysis method; type: ADME, cell-free, Macaca fascicularis; conditions: read-out: PPB
[11] = Inhibition of Ras (unknown origin) assessed as inhibition of Ras-Raf interaction by TR-FRET assay; design: species or system Homo sapiens
[12] = biological target: Apoptosis regulator Bcl-2 (Homo sapiens, UniProt P10415); assay: Inhibition of Bcl2 (unknown origin) assessed as inhibition of Bcl2-Bak interaction by TR-FRET assay
Apoptosis regulator Bcl-2, sequence (P10415 whole entry): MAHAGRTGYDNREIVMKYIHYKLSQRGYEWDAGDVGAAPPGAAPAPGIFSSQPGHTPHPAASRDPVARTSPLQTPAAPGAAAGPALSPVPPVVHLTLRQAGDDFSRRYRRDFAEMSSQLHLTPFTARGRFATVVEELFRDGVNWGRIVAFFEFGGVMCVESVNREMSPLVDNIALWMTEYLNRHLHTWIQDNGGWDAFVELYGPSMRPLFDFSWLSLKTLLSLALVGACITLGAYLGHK

[13] = biological target: Induced myeloid leukemia cell differentiation protein Mcl-1 (Homo sapiens, UniProt Q07820); assay: Inhibition of Mcl1 (unknown origin) assessed as inhibition of Mcl1-Noxa interaction by TR-FRET assay
Induced myeloid leukemia cell differentiation protein Mcl-1, sequence (Q07820 whole entry): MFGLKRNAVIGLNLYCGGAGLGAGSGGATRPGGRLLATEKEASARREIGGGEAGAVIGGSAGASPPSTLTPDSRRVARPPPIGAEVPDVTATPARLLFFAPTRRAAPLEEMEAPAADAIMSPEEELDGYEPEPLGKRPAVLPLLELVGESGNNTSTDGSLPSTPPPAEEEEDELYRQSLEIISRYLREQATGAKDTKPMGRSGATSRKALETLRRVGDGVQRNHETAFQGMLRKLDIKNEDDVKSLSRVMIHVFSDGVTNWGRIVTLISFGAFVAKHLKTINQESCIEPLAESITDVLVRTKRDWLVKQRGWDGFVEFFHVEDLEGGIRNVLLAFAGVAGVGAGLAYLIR

HCT-116 = assay: Inhibition of cell proliferation of human HCT116 cells deficient with p53 gene
[14] = Inhibition of cell proliferation of human Saos2 cells deficient with p53 gene; conditions: SAOS-2
Rattus norvegicus [15] = assay: In-vivo inhibition of MDM2/p53 interaction in human SJSA1 cells xenografted rat assessed as increase in p21 mRNA level at 30 mg/kg, po measured within 72 hrs post dose by qRT-PCR method; type: functional, organism-based; conditions: SJSA-1
Procedure, shortened: (§1)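 SJSA-1 (MDM2-amplified) tumour-bearing rats were dosed at 30 mg/kg. Tumour samples were collected over time, and p21, MDM2 and PUMA mRNA were measured as p53 pharmacodynamic markers, alongside compound levels.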

Rattus norvegicus [16] = assay: In-vivo inhibition of MDM2/p53 interaction in human SJSA1 cells xenografted rat assessed as increase in PUMA mRNA level at 30 mg/kg, po measured within 72 hrs post dose by qRT-PCR method; type: functional, organism-based; conditions: SJSA-1; procedure, shortened: as §1
Rattus norvegicus [17] = assay: Toxicity in human SJSA1 cells xenografted dosed rat assessed as induction of histopathological changes dosed orally on daily basis under q24h regime; type: organism-based, SJSA-1; conditions: in vivo, po
Procedure, shortened: (§2)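 Rats bearing MDM2-amplified SJSA-1 human tumours, treated daily. Tolerability was monitored during treatment. Histopathology for compound-related findings was performed at the 30 mg/kg daily dose.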

Rattus norvegicus [18] = assay: Toxicity in human SJSA1 cells xenografted dosed rat assessed as drug toleration dosed orally on daily basis under q24h regime; type: organism-based, SJSA-1; conditions: in vivo, po; procedure, shortened: as §2
Rattus norvegicus [19] = species on record: Rattus norvegicus; assay: Toxicity in male rat assessed as changes in adrenal gland parameters; type: organism-based; conditions: in vivo
Rattus norvegicus [20] = species on record: Rattus norvegicus; assay: Toxicity in rat testes assessed as effect on proliferative cells; type: organism-based, Testis; conditions: in vivo
Rattus norvegicus [21] = assay: Toxicity in human SJSA1 cells xenografted rat assessed as change in body weight at 5 mg/kg, po qd (reference value: 1.9 to 6.8%); type: organism-based, SJSA-1; conditions: in vivo
Rattus norvegicus [22] = assay: Toxicity in human SJSA1 cells xenografted rat assessed as change in body weight at 10 mg/kg, po qd (reference value: 1.9 to 6.8%); type: organism-based, SJSA-1; conditions: in vivo
Rattus norvegicus [23] = assay: Toxicity in human SJSA1 cells xenografted rat assessed as change in body weight at 30 mg/kg, po qd (reference value: 1.9 to 6.8%); type: organism-based, SJSA-1; conditions: in vivo
Rattus norvegicus [24] = assay: Toxicity in human SJSA1 cells xenografted rat assessed as change in body weight at 70 mg/kg, po dosed three times per week (reference value: 1.9 to 6.8%); type: organism-based, SJSA-1; conditions: in vivo
Rattus norvegicus [25] = assay: Toxicity in human SJSA1 cells xenografted rat assessed as mouse survival at 5 mg/kg, po qd; type: organism-based, SJSA-1; conditions: in vivo
Procedure, shortened: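 Tolerability was monitored in SJSA-1 tumour-bearing rats during the daily and 3qw (Monday, Wednesday, Friday) treatment schedules. Histopathology was done on all 3qw doses and on the 30 mg/kg daily group.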

[26] = AUC (0 to 24 hrs) in human SJSA1 cells xenografted rat assessed as mouse survival at 10 mg/kg, po qd; type: ADME, organism-based, SJSA-1; design: time < 24 hr, dose 10 mg/kg, route oral; conditions: in vivo
Procedure, shortened: (§3)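 Rats bearing MDM2-amplified human SJSA-1 tumors, dosed orally either daily or 3qw (Monday, Wednesday, Friday). Plasma exposure reported as AUC0-24, plus AUC0-48 for the 3qw schedule.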

[27] = AUC (0 to 24 hrs) in human SJSA1 cells xenografted rat assessed as mouse survival at 20 mg/kg, po qd; type: ADME, organism-based, SJSA-1; design: time < 24 hr, dose 20 mg/kg, route oral; conditions: in vivo; procedure, shortened: as §3
[28] = AUC (0 to 24 hrs) in human SJSA1 cells xenografted rat assessed as mouse survival at 30 mg/kg, po qd; type: ADME, organism-based, SJSA-1; design: time < 24 hr, dose 30 mg/kg, route oral; conditions: in vivo; procedure, shortened: as §3

`COc1cc2c(cc1OC(C)C)[C@H](c1ccc(Cl)cc1)N(c1ccc(N(C)C[C@H]3CC[C@H](N4CCN(C)C(=O)C4)CC3)cc1)C(=O)C2` [CGM-097] showed a GI50 (SJSA-1) of 0.35 µM, a microsomal CLint [1] of 52.3 µL/min/mg and a fraction unbound [2] of under 0.01. It also gave a Ki [3] of 0.0205 µM, a half-life [4] of 6.4 h and an AUC (Mus musculus) of 3.337 µM·h. For the same compound, the fraction unbound [5] was under 0.01, the half-life [6] was 19.8 h and the fraction unbound [7] was under 0.01. The half-life [8] was 8.3 h, the Tmax [9] was 1.3 h and the fraction unbound [10] was under 0.01. The IC50 [11] was 4.5 µM, the IC50 [12] was over 50 µM and the IC50 [13] was over 50 µM. The IC50 (HCT-116) was 16 µM, the IC50 [14] was 20.5 µM and the inhibition (Rattus norvegicus [15]) was “Active”. The inhibition (Rattus norvegicus [16]) was “Active”, the Activity (Rattus norvegicus [17]) was “Non-toxic” and the Activity (Rattus norvegicus [18]) was “Non-toxic”. The Activity (Rattus norvegicus [19]) was “Toxic”, the Activity (Rattus norvegicus [20]) was “Non-toxic” and the Activity (Rattus norvegicus [21]) was 2.8%. It also gave an Activity (Rattus norvegicus [22]) of 1.8%, an Activity (Rattus norvegicus [23]) of 4.5% and an Activity (Rattus norvegicus [24]) of 7%. For the same compound, the Activity (Rattus norvegicus [25]) was “Non-toxic”, the AUC at 24 h [26] was 61 µM·h and the AUC at 24 h [27] was 163 µM·h. The AUC at 24 h [28] was 421 µM·h.
